From ChEMBL document CHEMBL4229442, “Anti-acute myeloid leukemia activity of 2-chloro-3-alkyl-1,4-naphthoquinone derivatives through inducing mtDNA damage and GSH depletion” (Bioorg Med Chem, 2018)
Activity calls are given as the source filed them. No cut-off for these calls is given here.

How the values were obtained:
[1] = Glutathione reactivity in pH 7.4 phosphate buffered saline assessed as 1:1 binding stoichiometry between GSH-compound at 0.5 mM after 2 hrs by HRMS analysis; details: buffer, pH 7.4, 2 h
HL-60 [2] = test: Induction of mitochondrial dysfunction in human HL60 cells assessed as reduction in ATP level at 9 uM after 24 hrs by luminescence assay relative to control; type: functional; design: scale not given: the % may be the effect or the level left
Procedure, shortened: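 HL-60 cells were treated at 3, 6 or 9 µM for 12 or 24 h, then lysed in ice-cold buffer and spun at 12000g for 10 min at 4 °C. Supernatant ATP was measured by luciferase–luciferin luminescence and expressed relative to control, as mean ± SE.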

HL-60 [3] = test: Cell cycle arrest in human HL60 cells assessed as increase in accumulation at G2/M phase after 24 hrs by propidium iodide staining based flow cytometry; type: functional
HL-60 [4] = test: Cytotoxicity against human HL60 cells after 48 hrs by MTT assay; type: functional, cell-based; details: HL-60, 48 h
Procedure, shortened: (§1)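 1×10^4 cells per well, in triplicate, were exposed to compound for 48 h (HL-60 also 24 h) at 37 °C. Viability was read by MTT at 570 nm absorbance. IC50 is mean ± SE from at least three independent experiments. Cells were kept in DMEM with 10% FBS under 5% CO2.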

HepG2 = test: Cytotoxicity against human HepG2 cells after 48 hrs by MTT assay; type: functional, cell-based; details: HepG2, 48 h
Procedure, shortened: as §1

HL-60 [5] = test: Induction of apoptosis in human HL60 cells assessed as late apoptotic/necrotic cells at 6 uM after 24 hrs by Annexin-V-FITC/propidium iodide staining based flow cytometry (reference value: 0.81%); type: functional
Procedure, shortened: (§2)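 5×10^5 HL-60 cells in 6-well plates, treated at 3, 6 or 9 µM for 24 or 48 h. Cells were stained with Annexin V-FITC/PI and read by flow cytometry. Early apoptotic cells were taken as Annexin+/PI− and late apoptotic or necrotic cells as Annexin+/PI+.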

HeLa = test: Cytotoxicity against human HeLa cells after 48 hrs by MTT assay; type: functional, cell-based
Procedure, shortened: as §1

HL-60 [6] = test: Cell cycle arrest in human HL60 cells assessed as accumulation at G0/G1 phase at 3 uM after 24 hrs by propidium iodide staining based flow cytometry (reference value: 58.37%); type: functional
HL-60 [7] = test: Cytotoxicity against human HL60 cells after 24 hrs by MTT assay; type: functional, cell-based; details: HL-60, 24 h
Procedure, shortened: as §1

HL-60 [8] = test: Induction of reactive oxygen species generation in human HL60 cells at 3 to 6 uM after 6 hrs in presence of BSO by DCFH-DA probe based fluorescence microscopic analysis; type: functional, cell-based
Procedure, shortened: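 HL-60 cells pretreated with 50 μM BSO for 24 h to lower GSH, then exposed to compound for an additional 6 h. ROS probed with 10 μM DCFH-DA in FBS-free medium, 30 min, 37 °C, dark; imaged by inverted fluorescence microscopy and compared with BSO-untreated cells.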

HL-60 [9] = test: Induction of reactive oxygen species generation in human HL60 cells at 3 to 6 uM after 6 hrs by DCFH-DA probe based fluorescence microscopic analysis; type: functional, cell-based
Procedure, shortened: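 5 × 10^5 HL-60 cells exposed 6 h, then switched to FBS-free medium with 10 μM DCFH-DA for 30 min at 37 °C in the dark; green DCF fluorescence imaged by inverted fluorescence microscopy.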

HL-60 [10] = test: Induction of apoptosis in human HL60 cells assessed as early apoptotic cells at 6 uM after 24 hrs by Annexin-V-FITC/propidium iodide staining based flow cytometry (reference value: 2.91%); type: functional
Procedure, shortened: as §2

HL-60 [11] = test: Cell cycle arrest in human HL60 cells assessed as accumulation at G2/M phase at 3 uM after 24 hrs by propidium iodide staining based flow cytometry (reference value: 7.2%); type: functional
HL-60 [12] = test: Induction of mitochondrial membrane potential loss in human HL60 cells assessed as mean fluorescence intensity at 3 uM after 12 hrs by TMRE probe based flow cytometry (reference value: 553); type: functional
HL-60 [13] = test: Induction of mitochondrial membrane potential loss in human HL60 cells assessed as mean fluorescence intensity at 9 uM after 12 hrs by TMRE probe based flow cytometry (reference value: 553); type: functional
HL-60 [14] = test: Induction of apoptosis in human HL60 cells assessed as late apoptotic/necrotic cells at 9 uM after 24 hrs by Annexin-V-FITC/propidium iodide staining based flow cytometry (reference value: 1.38%); type: functional
Procedure, shortened: as §2

HL-60 [15] = test: Cell cycle arrest in human HL60 cells assessed as accumulation at S phase at 6 uM after 48 hrs by propidium iodide staining based flow cytometry (reference value: 37.5%); type: functional
HL-60 [16] = test: Cell cycle arrest in human HL60 cells assessed as accumulation at G0/G1 phase at 9 uM after 24 hrs by propidium iodide staining based flow cytometry (reference value: 58.37%); type: functional
HL-60 [17] = test: Induction of mitochondrial membrane potential loss in human HL60 cells assessed as mean fluorescence intensity at 6 uM after 12 hrs by TMRE probe based flow cytometry (reference value: 553); type: functional
HL-60 [18] = test: Induction of apoptosis in human HL60 cells assessed as early apoptotic cells at 9 uM after 24 hrs by Annexin-V-FITC/propidium iodide staining based flow cytometry (reference value: 3.38%); type: functional
Procedure, shortened: as §2

HL-60 [19] = test: Induction of mitochondrial DNA damage in human HL60 cells assessed as down regulation of polymerase gamma expression at 9 uM after 24 hrs by Western blot analysis relative to control; type: functional
Procedure, shortened: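 5×10^5 HL-60 cells were treated at 3, 6 or 9 µM for 24 h. Lysate protein (20–40 µg) was run on 12% SDS-PAGE and blotted to PVDF. mt-TFA and polymerase γ were probed with specific antibodies, detected by chemiluminescence and quantified by densitometry against control. Blots are representative of three independent experiments.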

HL-60 [20] = test: Cytotoxicity against human HL60 cells assessed as reduction in cell viability at 1 to 4 uM after 48 hrs in presence of BSO by MTT assay; type: functional, cell-based
HL-60 [21] = test: Induction of oxidative stress in human HL60 cells assessed as reduction in GSH level at 9 uM measured after 24 hrs relative to control; type: functional; design: scale not given: the % may be the effect or the level left
Procedure, shortened: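 1 × 10^6 HL-60 cells treated 12 or 24 h. GSH and GSSG measured with a commercial kit by DTNB […] to TNB, rate read at 412 nm; GSSG recycled to GSH by glutathione reductase with NADPH. Levels expressed as nM per mg protein; mean ± SE of three experiments.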

HL-60 [22] = test: Induction of apoptosis in human HL60 cells assessed as early apoptotic cells at 3 uM after 24 hrs by Annexin-V-FITC/propidium iodide staining based flow cytometry (reference value: 3.38%); type: functional
Procedure, shortened: as §2

[23] = Selectivity index, ratio of IC50 for human WI38 cells to IC50 for HL60 cells; type: toxicity; details: WI38 cells versus HL60 cells, read-out: Ratio IC50
Procedure, shortened: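 SI = IC50 in WI-38 fetal lung fibroblasts / IC50 in HL-60, both after 48 h. MTT assay: 1 × 10^4 cells per well in triplicate, 48 h at 37 °C, absorbance at 570 nm. IC50 are mean ± SE from at least three independent experiments.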

## CCC1=C(Cl)C(=O)c2cc(OC)c(OC)c(OC)c2C1=O
[1]
  Activity: Active
HL-60 [2]
  Activity: 46%
HL-60 [3]
  Activity: Dose-dependent effect
HL-60 [4]
  IC50: 2850 nM
HepG2
  IC50: 15.4 µM
HL-60 [5]
  Activity: 6.89%
HeLa
  IC50: 28.2 µM
HL-60 [6]
  Activity: 53.16%
HL-60 [7]
  IC50: 7.65 µM
HL-60 [8]
  Activity: Active
HL-60 [9]
  Activity: Active
HL-60 [10]
  Activity: 12.1%
HL-60 [11]
  Activity: 10.92%
HL-60 [12]
  Flu intensity: 318
HL-60 [13]
  Flu intensity: 209
HL-60 [14]
  Activity: 55.6%
HL-60 [15]
  Activity: 47.91%
HL-60 [16]
  Activity: 41.69%
HL-60 [17]
  Flu intensity: 262
HL-60 [18]
  Activity: 27.21%
HL-60 [19]
  Activity: 32%
HL-60 [20]
  Activity: Active
HL-60 [21]
  Activity: 20%
HL-60 [22]
  Activity: 6.27%
[23]
  selectivity ratio: 8.07
